# Source: ChEMBL document CHEMBL5236592, “Induction of Ferroptosis in Glioblastoma and Ovarian Cancers by a New Pyrrole Tubulin Assembly Inhibitor” (J Med Chem, 2022)
# Calls of active or inactive are those of the source. The rule behind the calls is not given here.
# What was measured:
# [1] = system: U-87MG ATCC; assay: Induction of ferroptosis-mediated antitumor activity against human U-87 MG cells xenografted in BALB/C nu/nu mouse assessed as reduction in total glutathione level in tumor at 25 mg/kg, ip administered every 2 days for 40 days by biochemical analysis; assay type: functional, organism-based; settings: time 40.0 day
# Method in brief: (§1)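 U-87 MG or SKOV-3 sc xenografts (1 × 10^8 cells/mL) in female BALB/c nu/nu mice, 4 per group. Given 25 mg/kg ip in 100 μL every 2 days, or saline. Tumors harvested on day 40 and assayed for LPO, MDA, lactic acid, total glutathione (GSH + GSSG), ATP and Fe2+.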
# [2] = system: Mus musculus; assay: Upregulation of Cars mRNA expression in tumor of BALB/C nu/nu mouse xenografted with human U-87 MG cells at 25 mg/kg, ip administered every 2 days for 40 days by qPCR analysis; assay type: functional, organism-based; settings: time 40.0 day
# Method in brief: (§2)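 Female BALB/c nu/nu mice bearing sc U-87 MG or SKOV-3 xenografts were dosed ip at 25 mg/kg (100 μL) every 2 days, or given saline, and tumors were taken at day 40. RNA was extracted from about 20 mg of tissue. qPCR ran 40 cycles (95 °C 15 min; 94 °C 20 s; 60 °C 34 s) on a 69-gene panel. Fold change was by 2^–ΔΔCt, with ≥1.5 counted as increased.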
# [3] = system: Mus musculus; assay: Upregulation of Gls2 mRNA expression in tumor of BALB/C nu/nu mouse xenografted with human U-87 MG cells at 25 mg/kg, ip administered every 2 days for 40 days by qPCR analysis; assay type: functional, organism-based; settings: time 40.0 day
# Method in brief: (§3)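 Female BALB/c nu/nu mice, 10 weeks old, 4 per group. Inoculated s.c. with 1 × 10^8 cells/mL of log-phase U-87 MG or SKOV-3 cells. Dosed i.p. with 100 μL at 25 mg/kg every 2 days; controls got 100 μL saline. Tumors harvested on day 40. RNA extracted from about 20 mg of tissue. qPCR panel of 69 genes, 40 cycles (94 °C 20 s, 60 °C 34 s). Analysed by 2–ΔΔCt; fold ≥1.5 taken as increased.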
# [4] = system: T-cell line; assay: Cytotoxicity against human primary T-lymphocytes assessed as reduction in cell viability at 1 to 2.5 uM incubated for 48 to 72 hrs by Annexin V- APC/PI staining based flow cytometry analysis; assay type: toxicity; settings: dose lower 1 µM, time lower 48 hrs, dose upper 2.5 µM, time upper 72 hrs
# Method in brief: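 T lymphocytes negatively selected from healthy-donor PBMCs isolated by density gradient. Cultured at 1.5 × 10^6/mL with 0.1, 1.0 or 2.5 μM compound, DMSO vehicle or untreated, for 48 or 72 h. Stained with annexin V-APC and propidium iodide; early and late apoptotic fractions counted by flow cytometry.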
# [5] = system: U-87MG ATCC; assay: Induction of ferroptosis-mediated antitumor activity against human U-87 MG cells xenografted in BALB/C nu/nu mouse assessed as reduction in GPX4 protein expression in tumor at 25 mg/kg, ip administered every 2 days for 40 days by immunofluoresence staining based assay; assay type: functional, organism-based; settings: time 40.0 day
# Method in brief: (§4)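 Xenografts of U-87 MG or SKOV-3 (1 × 10^8 cells/mL, sc) in female BALB/c nu/nu mice, 4 per group. Treated ip at 25 mg/kg in 100 μL every 2 days versus saline, tumors collected at day 40. Paraffin sections (6 μm) were blocked at 37 °C for 30 min, then incubated with rabbit anti-GPX4 or anti-FTH1 and then Alexa Fluor 488 anti-rabbit, each for 45 min at 37 °C.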
# [6] = system: Mus musculus; assay: Upregulation of Sqs mRNA expression in tumor of BALB/C nu/nu mouse xenografted with human SK-OV-3 cells at 25 mg/kg, ip administered every 2 days for 40 days by qPCR analysis; assay type: functional, organism-based; settings: time 40.0 day; method in brief: as §3
# [7] = system: Mus musculus; assay: Upregulation of Sat1 mRNA expression in tumor of BALB/C nu/nu mouse xenografted with human SK-OV-3 cells at 25 mg/kg, ip administered every 2 days for 40 days by qPCR analysis; assay type: functional, organism-based; settings: time 40.0 day; method in brief: as §3
# [8] = system: Mus musculus; assay: Upregulation of Alfm1 mRNA expression in tumor of BALB/C nu/nu mouse xenografted with human U-87 MG cells at 25 mg/kg, ip administered every 2 days for 40 days by qPCR analysis; assay type: functional, organism-based; settings: time 40.0 day; method in brief: as §2
# [9] = system: U-87MG ATCC; assay: Antitumor activity against human U-87 MG cells xenografted in BALB/C nu/nu mouse assessed as reduction in Ki67 expression in tumor at 25 mg/kg, ip administered every 2 days for 40 days by immunofluoresence staining based assay; assay type: functional, organism-based; settings: time 40.0 day
# Method in brief: (§5)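 Female BALB/c nu/nu mice, 10 weeks old, 4 per group. Received subcutaneous U-87 MG or SKOV-3 cells (1 × 10^8 cells/mL, harvested in log phase). Dosed ip with 100 μL at 25 mg/kg every 2 days; controls got 100 μL saline on the same schedule. Sacrificed at 40 days; tumors weighed, volume = ab²/2. Tumor sections (6 μm, paraffin) stained by immunofluorescence for Ki67 or CD31 with Alexa Fluor 488 secondary.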
# [10] = system: Mus musculus; assay: Upregulation of Nfe2l2 mRNA expression in tumor of BALB/C nu/nu mouse xenografted with human U-87 MG cells at 25 mg/kg, ip administered every 2 days for 40 days by qPCR analysis; assay type: functional, organism-based; settings: time 40.0 day; method in brief: as §3
# [11] = system: SK-OV-3; assay: Antitumor activity against human SK-OV-3 cells xenografted in BALB/C nu/nu mouse assessed as reduction in CD31 expression in tumor at 25 mg/kg, ip administered every 2 days for 40 days by immunofluoresence staining based assay; assay type: functional, organism-based; settings: time 40.0 day; method in brief: as §5
# [12] = system: Mus musculus; assay: Upregulation of ENDOG mRNA expression in tumor of BALB/C nu/nu mouse xenografted with human U-87 MG cells at 25 mg/kg, ip administered every 2 days for 40 days by qPCR analysis; assay type: functional, organism-based; settings: time 40.0 day; method in brief: as §2
# [13] = system: Mus musculus; assay: Upregulation of PPIF mRNA expression in tumor of BALB/C nu/nu mouse xenografted with human U-87 MG cells at 25 mg/kg, ip administered every 2 days for 40 days by qPCR analysis; assay type: functional, organism-based; settings: time 40.0 day; method in brief: as §3
# [14] = system: SK-OV-3; assay: Induction of ferroptosis-mediated antitumor activity against human SK-OV-3 cells xenografted in BALB/C nu/nu mouse assessed as reduction in GPX4 protein expression in tumor at 25 mg/kg, ip administered every 2 days for 40 days by immunofluoresence staining based assay; assay type: functional, organism-based; settings: time 40.0 day; method in brief: as §4
# [15] = system: SK-OV-3; assay: Induction of ferroptosis-mediated antitumor activity against human SK-OV-3 cells xenografted in BALB/C nu/nu mouse assessed as increase in Fe2+ level in tumor at 25 mg/kg, ip administered every 2 days for 40 days; assay type: functional, organism-based; settings: time 40.0 day; method in brief: as §1
# [16] = system: U-87MG ATCC; assay: Induction of ferroptosis-mediated antitumor activity against human U-87 MG cells xenografted in BALB/C nu/nu mouse assessed as increase in lactic acid level in tumor at 25 mg/kg, ip administered every 2 days for 40 days by biochemical analysis; assay type: functional, organism-based; settings: time 40.0 day; method in brief: as §1
# [17] = system: Mus musculus; assay: Upregulation of Cs mRNA expression in tumor of BALB/C nu/nu mouse xenografted with human U-87 MG cells at 25 mg/kg, ip administered every 2 days for 40 days by qPCR analysis; assay type: functional, organism-based; settings: time 40.0 day; method in brief: as §2
# [18] = system: Mus musculus; assay: Upregulation of Hspb5 mRNA expression in tumor of BALB/C nu/nu mouse xenografted with human SK-OV-3 cells at 25 mg/kg, ip administered every 2 days for 40 days by qPCR analysis; assay type: functional, organism-based; settings: time 40.0 day; method in brief: as §3
smiles,measurement,setting,value
COc1cc(C(=O)c2cn(-c3ncccn3)cc2-c2ccco2)cc(OC)c1OC,Activity,[1],Active
same,Activity,[2],Active
same,Activity,[3],Active
same,Activity,[4],Toxic
same,Activity,[5],Active
same,Activity,[6],Active
same,Activity,[7],Active
same,Activity,[8],Active
same,Activity,[9],Active
same,Activity,[10],Active
same,Activity,[11],Active
same,Activity,[12],Active
same,Activity,[13],Active
same,Activity,[14],Active
same,Activity,[15],Active
same,Activity,[16],Active
same,Activity,[17],Active
same,Activity,[18],Active
